From ChEMBL document CHEMBL3611998, “Syntheses and studies of new forms of N-sulfonyloxy β-lactams as potential antibacterial agents and β-lactamase inhibitors” (Bioorg Med Chem, 2015) come the findings set out here.

Test [1] relates to Mycolicibacterium vaccae. As to the kind of experiment: Antimicrobial activity against Mycobacterium vaccae IMET 10670 at 2 mM incubated for 48 hrs by agar diffusion assay. Conditions: IMET 10670, 48 h, read-out: DIZ. Type of test: functional. In short, it runs like this: (§1)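 Seeded-agar well diffusion: 2 mM test solution (from 20 mM DMSO stock, diluted 10-fold in MeOH), 50 μL per 9.0 mm well. Inoculum was 0.1 mL of a 0.5 McFarland saline suspension ([…]) in 34 mL Mueller-Hinton No. 2 agar. Incubation was at 37 °C for 48 h, with plates photographed after 3 days. Zone diameters were measured by caliper.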
Background: In agar diffusion tests the substance spreads into inoculated agar from a disc or well.

The subject of test [2] is Acinetobacter baumannii. The test is described as follows: Antimicrobial activity against Acinetobacter baumannii ATCC 17961 at 2 mM incubated for 20 hrs by agar diffusion assay. Type of test: functional. The note with it: ATCC 17961, 20 h, read-out: DIZ. In short, it runs like this: (§2)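 The test solution was made as 20 mM in DMSO and diluted 10-fold in MeOH to 2 mM. Overnight LB cultures were adjusted to a 0.5 McFarland standard ([…] in 0.9% saline), and 0.1 mL was seeded into 34 mL Mueller-Hinton No. 2 agar at 47–50 °C. 50 μL was placed in 9.0 mm wells. Plates were incubated at 37 °C for 20 h, and inhibition zone diameters were measured by caliper.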

Test [3] relates to Burkholderia dolosa. The test is described as follows: Antimicrobial activity against Burkholderia dolosa at 2 mM incubated for 20 hrs by agar diffusion assay. The note with it: read-out: DIZ. It is filed as functional. In short, it runs like this:
as §2

Test [4] relates to Pseudomonas aeruginosa. The test is described as follows: Antimicrobial activity against wild type Pseudomonas aeruginosa K799 at 2 mM incubated for 20 hrs by agar diffusion assay. Type of test: functional. Conditions: K799, 20 h, read-out: DIZ. In short, it runs like this:
as §2

Test [5] has as its system Pseudomonas aeruginosa. As to the kind of experiment: Antimicrobial activity against Pseudomonas aeruginosa K799/61 at 2 mM incubated for 20 hrs by agar diffusion assay. Type of test: functional. Conditions: K799/61, 20 h, read-out: DIZ. In short, it runs like this: as §2
For test [6], the system named is Escherichia coli. The test is described as follows: Antimicrobial activity against Escherichia coli DC0 at 2 mM incubated for 20 hrs by agar diffusion assay. It is filed as functional. Conditions: DC0, 20 h, read-out: DIZ. In short, it runs like this:
as §2

The test system of test [7] is Escherichia coli. The test is described as follows: Antimicrobial activity against Escherichia coli DC2 assessed as very very unclear inhibition zone at 2 mM incubated for 20 hrs by agar diffusion assay. Type of test: functional. The note with it: DC2, 20 h, read-out: DIZ. In short, it runs like this:
as §2

A short description of test [8]: Inhibition of beta-lactamase KPC-2 (unknown origin) using nitrocefin substrate incubated for 10 mins. In short, it runs like this: (§3)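 Enzyme was preincubated with inhibitor at rt for 10 min in 50 mM sodium phosphate pH 7 with 0.1 mg/mL BSA. Inhibitor was tested at final concentrations of 160 μM to 3 nM (1:3 series, 8 points). Nitrocefin was then added at 50 μM, and hydrolysis was followed as OD 495 nm over time.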

Test [9] can be described thus: Inhibition of beta-lactamase CTX-M-14 (unknown origin) using nitrocefin substrate incubated for 10 mins. In short, it runs like this: as §3
The nature of test [10]: Inhibition of beta-lactamase OXA-48 (unknown origin) using nitrocefin substrate incubated for 10 mins. In short, it runs like this:
as §3

The nature of test [11]: Inhibition of beta-lactamase AmpC (unknown origin) using nitrocefin substrate incubated for 10 mins. In short, it runs like this: as §3
A short description of test [12]: Inhibition of beta-lactamase SHV-12 (unknown origin) using nitrocefin substrate incubated for 10 mins. In short, it runs like this: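 SHV-12 was added as 50 μL of a 0.111 mg/mL solution and preincubated for 10 min at rt with inhibitor (final 160 μM to 3 nM, 1:3 dilutions). Buffer was 50 mM sodium phosphate pH 7 with 0.1 mg/mL BSA. Reaction was started with 10 μM nitrocefin and followed as OD 495 nm over time.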

A short description of test [13]: Inhibition of beta-lactamase PAM-2035 (unknown origin) using nitrocefin substrate incubated for 10 mins.
Test [14] in a line: Inhibition of beta-lactamase NDM1 (unknown origin) using imipenem substrate incubated for 10 mins. In short, it runs like this:
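NDM-1 was added as 50 μL of a 0.110 mg/mL solution and preincubated with inhibitor (final 160 μM to 3 nM, 8-point 1:3 series) for 10 min at rt. Buffer was 50 mM sodium phosphate pH 7 with 0.1 mg/mL BSA. 10 μM imipenem was then added, and its disappearance was monitored over time.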

Test [15] can be described thus: Inhibition of beta-lactamase VIM-1 (unknown origin) using nitrocefin substrate incubated for 10 mins.
Test [16] relates to Bacillus spizizenii. The test is described as follows: Antimicrobial activity against Bacillus subtilis ATCC 6633 at 2 mM incubated for 20 hrs by agar diffusion assay. Type of test: functional. The note with it: ATCC 6633, 20 h, read-out: DIZ. In short, it runs like this:
as §2

The test system of test [17] is Bacillus spizizenii. As to the kind of experiment: Antimicrobial activity against Bacillus subtilis ATCC 6633 assessed as unclear inhibition zone at 2 mM incubated for 20 hrs by agar diffusion assay. It is filed as functional. Conditions: ATCC 6633, 20 h, read-out: DIZ. In short, it runs like this:
as §2

The test system of test [18] is Staphylococcus aureus. The test is described as follows: Antimicrobial activity against Staphylococcus aureus SG511 at 2 mM incubated for 20 hrs by agar diffusion assay. It is filed as functional. Conditions: for zone of inhibition at 2000 µM: SG511, 20 h, read-out: DIZ. In short, it runs like this:
as §2

Test [19] deals with Micrococcus luteus. The test is described as follows: Antimicrobial activity against Micrococcus luteus ATCC 10240 at 2 mM incubated for 20 hrs by agar diffusion assay. It is filed as functional. The note with it: ATCC 10240, 20 h, read-out: DIZ. In short, it runs like this:
as §2

Test [20] has as its system Mycolicibacterium vaccae. The test is described as follows: Antimicrobial activity against Mycobacterium vaccae IMET 10670 assessed as unclear inhibition zone at 2 mM incubated for 48 hrs by agar diffusion assay. Type of test: functional. The note with it: IMET 10670, 48 h, read-out: DIZ. In short, it runs like this:
as §1

Test [21] concerns Bacillus spizizenii. As to the kind of experiment: Antimicrobial activity against Bacillus subtilis ATCC 6633 assessed as very unclear inhibition zone at 2 mM incubated for 20 hrs by agar diffusion assay. Type of test: functional. The note with it: ATCC 6633, 20 h, read-out: DIZ. In short, it runs like this: as §2
Test [22] has as its system Acinetobacter baumannii. As to the kind of experiment: Antimicrobial activity against Acinetobacter baumannii ATCC 17961 assessed as unclear inhibition zone at 2 mM incubated for 20 hrs by agar diffusion assay. Type of test: functional. Conditions: ATCC 17961, 20 h, read-out: DIZ. In short, it runs like this: as §2
Test [23] deals with Escherichia coli. The test is described as follows: Antimicrobial activity against Escherichia coli DC2 at 2 mM incubated for 20 hrs by agar diffusion assay. Type of test: functional. The note with it: for zone of inhibition at 2000 µM: DC2, 20 h, read-out: DIZ. In short, it runs like this:
as §2

Test [24] has as its system Micrococcus luteus. As to the kind of experiment: Antimicrobial activity against Micrococcus luteus ATCC 10240 assessed as unclear inhibition zone at 2 mM incubated for 20 hrs by agar diffusion assay. It is filed as functional. The note with it: ATCC 10240, 20 h, read-out: DIZ. In short, it runs like this:
as §2

The test system of test [25] is Staphylococcus aureus. As to the kind of experiment: Antimicrobial activity against Staphylococcus aureus SG511 assessed as unclear inhibition zone at 2 mM incubated for 20 hrs by agar diffusion assay. It is filed as functional. The note with it: SG511, 20 h, read-out: DIZ. In short, it runs like this: as §2
The test system of test [26] is Staphylococcus aureus. As to the kind of experiment: Antimicrobial activity against Staphylococcus aureus SG511 assessed as very unclear inhibition zone at 2 mM incubated for 20 hrs by agar diffusion assay. Type of test: functional. Conditions: SG511, 20 h, read-out: DIZ. In short, it runs like this:
as §2

For test [27], the system named is Micrococcus luteus. As to the kind of experiment: Antimicrobial activity against Micrococcus luteus ATCC 10240 assessed as very unclear inhibition zone at 2 mM incubated for 20 hrs by agar diffusion assay. Conditions: ATCC 10240, 20 h, read-out: DIZ. It is filed as functional. In short, it runs like this: as §2
For test [28], the system named is Mycolicibacterium vaccae. As to the kind of experiment: Antimicrobial activity against Mycobacterium vaccae IMET 10670 assessed as very unclear inhibition zone at 2 mM incubated for 48 hrs by agar diffusion assay. Type of test: functional. The note with it: IMET 10670, 48 h, read-out: DIZ. In short, it runs like this:
as §1

Calls of active or inactive are those of the source. No cut-off for these calls is given here. A value given as a limit tells only on which side of the number the result lay.

By Ki is commonly meant a measure of affinity in units of concentration, obtained from inhibition or displacement. Low readings indicate a stronger hold on the target, high ones a looser hold on the target. As for `O=C1CC(CBr)N1OS(=O)(=O)c1ccc2ccccc2c1` (centres undefined), the zone of inhibition at 2000 µM in test [1] amounted to 17 mm; in test [2], 0 mm; in test [3], 0 mm; in [4] it was 0 mm; in [5], 0 mm; in test [6], 0 mm. For the same compound, the zone of inhibition at 2000 µM in test [7] came out at 15 mm; in [16], 13 mm; in test [17], 17 mm; in test [18], 13 mm; in test [19], 12 mm. The Ki in [8] is greater than 160 µM; in test [9] it was greater than 160 µM; in test [10], greater than 160 µM; in test [11], greater than 160 µM; in test [12] it was 0.19 µM; in test [13] it was greater than 160 µM. Besides, the Ki in test [14] and in test [15] was greater than 160 µM throughout.

Turning to `COc1ccc(S(=O)(=O)ON2C(=O)CC2CBr)cc1` (centres undefined), the zone of inhibition at 2000 µM stood at 17 mm in [20]; 0 mm in test [2]; 0 mm in [3]; 0 mm in test [4]; 0 mm in test [5]; 0 mm in [6]. Further, the zone of inhibition at 2000 µM in test [7] stood at 15 mm; in [21], 11 mm; in test [18], 0 mm; in test [19], 0 mm.

Regarding `Cc1ccc(S(=O)(=O)ON2C(=O)CC2Cn2cc(CNC(=O)c3cc(C(F)(F)F)ccc3Cl)nn2)cc1` (centres undefined), the zone of inhibition at 2000 µM in test [1] amounted to 0 mm; in [22] it was 13 mm; in test [3] it was 0 mm; in [4] it was 0 mm; in test [5] it was 0 mm; in test [6], 0 mm. For the same compound, the results for the zone of inhibition at 2000 µM in [23], in test [17] and in test [24] were 0 mm, 13 mm and 13 mm, respectively. In test [18], the “diameter of the inhibition zone (DIZ)” value was “Active”.

Consider `O=C1CC(CBr)N1OS(=O)(=O)c1ccc([N+](=O)[O-])cc1[N+](=O)[O-]` (centres undefined), for which the zone of inhibition at 2000 µM in test [1] was determined as 32 mm; in test [2], 0 mm; in [3], 0 mm; in test [4] it was 0 mm; in [5], 0 mm; in test [6] it was 0 mm. Besides, the zone of inhibition at 2000 µM in [7] was found to be 15 mm; in test [16], 22 mm; in test [25] it was 14 mm; in [26] it was 23 mm; in test [27], 16 mm.

Take `CC(C)c1cc(C(C)C)c(S(=O)(=O)ON2C(=O)CC2CBr)c(C(C)C)c1` (centres undefined): the zone of inhibition at 2000 µM in test [20] is 14 mm; in test [2] it was 0 mm; in test [3] it was 0 mm; in [4], 0 mm; in test [5], 0 mm; in test [6], 0 mm. The zone of inhibition at 2000 µM was 0 mm in [16], 0 mm in test [18] and 19 mm in test [27]. In addition, the “diameter of the inhibition zone (DIZ)” value in [23] is “Active”. In addition, the Ki in test [8], in test [9], in test [10], in [11], in [12] and in test [13] was greater than 160 µM throughout. In test [14], this compound returned a Ki greater than 160 µM.

Consider `O=C1CC(CBr)N1OS(=O)(=O)c1cccc2ccccc12` (centres undefined), for which the zone of inhibition at 2000 µM in test [28] was 16 mm; in test [2], 0 mm; in [3], 0 mm; in test [4], 0 mm; in [5] it was 0 mm; in test [6] it was 0 mm. Besides, the zone of inhibition at 2000 µM in test [23] came to 0 mm; in [16], 12 mm; in test [25] it was 14 mm; in test [24], 13.5 mm. The Ki in test [8] was greater than 160 µM; in test [9], greater than 160 µM; in test [10], 4.67 µM; in [11], greater than 160 µM; in test [12] it was 0.198 µM; in [13], greater than 160 µM. Besides, in test [14], the Ki is greater than 160 µM.
